Reference: ChEMBL document CHEMBL1142570, “Aurantosides G, H, and I: three new tetramic acid glycosides from a Papua New Guinea Theonella swinhoei” (J Nat Prod, 2005)
Activity calls are given as the source filed them.

How the values were obtained:
[1] = tested on: Human immunodeficiency virus 1; test: Antiviral activity against HIV1 at 1 ug/ml; type: functional, organism-based
HCT-116 [2] = test: Cytotoxicity against human HCT 116 with null p53 mutant at 0.009 to 152 uM by MTT assay; type: functional
Outline: (§1)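 HCT116 p53+/+ and p53-/- cells grown in McCoy's medium with 2 mM L-glutamine, 1 mM sodium pyruvate, penicillin/streptomycin and 10% FBS at 37 °C, 5% CO2. Seeded at 4 × 10^5 cells/well and left to attach for 24 h. Exposed to 0-78 µg/mL compound for 72 h. MTT added (final 0.25 mg/mL) for 3 h, formazan dissolved in DMSO, A570 read, IC50 by curve fitting.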

HCT-116 [3] = test: Cytotoxicity against human HCT 116 with null p53 mutant p53 at 0.008 to 124 uM by MTT assay; type: functional; outline: as §1
HCT-116 [4] = test: Cytotoxicity against human HCT 116 with wild type p53 at 0.009 to 152 uM by MTT assay; type: functional; outline: as §1
HCT-116 [5] = test: Cytotoxicity against human HCT 116 with wild type p53 at 0.008 to 124 uM by MTT assay; type: functional; outline: as §1
[6] = tested on: Human immunodeficiency virus 1; test: Antiviral activity against HIV1 at 10 ug/ml; type: functional, organism-based
HCT-116 [7] = test: Cytotoxicity against human HCT 116 with wild type p53 at 0.006 to 103 uM by MTT assay; type: functional; outline: as §1
HCT-116 [8] = test: Cytotoxicity against human HCT 116 with null p53 mutant at 0.006 to 103 uM by MTT assay; type: functional; outline: as §1

Measured: Activity

C/C(Cl)=C/C=C/C=C/C=C/C=C/C(O)=C1\C(=O)[C@H](CC(N)=O)N([C@@H]2OC[C@@H](O)[C@H](O)[C@H]2O)C1=O
inactive: all assays above

C/C(Cl)=C/C=C/C=C/C=C/C=C/C(O)=C1\C(=O)[C@H](CC(N)=O)N([C@@H]2OC[C@@H](O)[C@H](O)[C@H]2O[C@@H]2OC[C@@H](O)[C@@H](O)[C@@H]2O)C1=O
inactive: all assays above

CO[C@@H]1[C@H](O[C@@H]2CO[C@@H](O[C@@H]3[C@@H](O)[C@H](O)CO[C@H]3N3C(=O)/C(=C(O)/C=C/C=C/C=C/C=C/C=C(/C)Cl)C(=O)[C@@H]3CC(N)=O)[C@@H](O)[C@@H]2O)O[C@H](C)[C@H]1O
inactive: all assays above
